# Calls of active or inactive are those of the source. The calls are words filed in the database; no cut-off is given here.
# Assays:
# [1] = Upregulation of TFAM expression in BCAEC at EC50 after 48 hrs by Western blot analysis; assay type: functional; details: Bos taurus
# [2] = Upregulation of mitochondrial complex-1 expression in BCAEC at 0.01 nmol/L after 48 hrs by Western blot analysis; assay type: functional; details: Bos taurus
# [3] = Upregulation of mitochondrial complex-2 expression in BCAEC at EC50 after 48 hrs by Western blot analysis relative to control; assay type: functional; details: Bos taurus
# [4] = Upregulation of mitofilin expression in BCAEC at EC50 after 48 hrs by Western blot analysis; assay type: functional; details: Bos taurus
# [5] = Upregulation of TFAM expression in BCAEC at EC50 after 48 hrs by Western blot analysis in presence of L-NAME; assay type: functional; details: Bos taurus
# [6] = Upregulation of porin expression in BCAEC at EC50 after 48 hrs by Western blot analysis in presence of L-NAME; assay type: functional; details: Bos taurus
# [7] = Upregulation of mitochondrial complex-1 expression in BCAEC at EC50 after 48 hrs by Western blot analysis in presence of L-NAME; assay type: functional; details: Bos taurus
# [8] = Upregulation of porin expression in BCAEC at EC50 after 48 hrs by Western blot analysis; assay type: functional; details: Bos taurus
# [9] = Upregulation of mitochondrial complex-1 expression in BCAEC at EC50 after 48 hrs by Western blot analysis relative to control; assay type: functional; details: Bos taurus
# [10] = Upregulation of mitochondrial complex-2 expression in BCAEC at EC50 after 48 hrs by Western blot analysis in presence of L-NAME; assay type: functional; details: Bos taurus
# [11] = molecular target: T1, Citrate synthase, mitochondrial (Bos taurus) (UniProt Q29RK1); assay: Induction of citrate synthase activity in BCAEC at EC50 after 48 hrs relative to control
# T1 sequence (whole entry): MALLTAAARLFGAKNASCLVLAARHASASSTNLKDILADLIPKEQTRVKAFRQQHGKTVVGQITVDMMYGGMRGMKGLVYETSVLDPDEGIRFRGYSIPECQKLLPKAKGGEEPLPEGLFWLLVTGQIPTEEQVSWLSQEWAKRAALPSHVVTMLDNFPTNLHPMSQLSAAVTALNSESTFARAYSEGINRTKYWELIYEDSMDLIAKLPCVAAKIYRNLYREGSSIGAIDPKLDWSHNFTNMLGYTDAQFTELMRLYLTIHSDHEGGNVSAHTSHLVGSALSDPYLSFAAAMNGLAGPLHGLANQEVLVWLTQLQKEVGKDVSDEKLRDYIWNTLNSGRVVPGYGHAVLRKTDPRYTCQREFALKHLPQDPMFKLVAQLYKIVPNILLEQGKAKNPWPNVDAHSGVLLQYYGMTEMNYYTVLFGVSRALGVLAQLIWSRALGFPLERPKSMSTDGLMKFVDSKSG
# [12] = molecular target: T1, Citrate synthase, mitochondrial (Bos taurus); assay: Induction of citrate synthase activity in BCAEC at EC50 after 48 hrs in presence of L-NAME
# [13] = Upregulation of mitofilin expression in BCAEC at EC50 after 48 hrs by Western blot analysis in presence of L-NAME; assay type: functional; details: Bos taurus
# [14] = molecular target: T2, Nitric oxide synthase 3 (Bos taurus, UniProt P29473); assay: Activation of eNOS in BCAEC assessed as increase in nitric oxide level after 10 mins by fluorometric analysis
# T2 sequence (P29473 whole entry): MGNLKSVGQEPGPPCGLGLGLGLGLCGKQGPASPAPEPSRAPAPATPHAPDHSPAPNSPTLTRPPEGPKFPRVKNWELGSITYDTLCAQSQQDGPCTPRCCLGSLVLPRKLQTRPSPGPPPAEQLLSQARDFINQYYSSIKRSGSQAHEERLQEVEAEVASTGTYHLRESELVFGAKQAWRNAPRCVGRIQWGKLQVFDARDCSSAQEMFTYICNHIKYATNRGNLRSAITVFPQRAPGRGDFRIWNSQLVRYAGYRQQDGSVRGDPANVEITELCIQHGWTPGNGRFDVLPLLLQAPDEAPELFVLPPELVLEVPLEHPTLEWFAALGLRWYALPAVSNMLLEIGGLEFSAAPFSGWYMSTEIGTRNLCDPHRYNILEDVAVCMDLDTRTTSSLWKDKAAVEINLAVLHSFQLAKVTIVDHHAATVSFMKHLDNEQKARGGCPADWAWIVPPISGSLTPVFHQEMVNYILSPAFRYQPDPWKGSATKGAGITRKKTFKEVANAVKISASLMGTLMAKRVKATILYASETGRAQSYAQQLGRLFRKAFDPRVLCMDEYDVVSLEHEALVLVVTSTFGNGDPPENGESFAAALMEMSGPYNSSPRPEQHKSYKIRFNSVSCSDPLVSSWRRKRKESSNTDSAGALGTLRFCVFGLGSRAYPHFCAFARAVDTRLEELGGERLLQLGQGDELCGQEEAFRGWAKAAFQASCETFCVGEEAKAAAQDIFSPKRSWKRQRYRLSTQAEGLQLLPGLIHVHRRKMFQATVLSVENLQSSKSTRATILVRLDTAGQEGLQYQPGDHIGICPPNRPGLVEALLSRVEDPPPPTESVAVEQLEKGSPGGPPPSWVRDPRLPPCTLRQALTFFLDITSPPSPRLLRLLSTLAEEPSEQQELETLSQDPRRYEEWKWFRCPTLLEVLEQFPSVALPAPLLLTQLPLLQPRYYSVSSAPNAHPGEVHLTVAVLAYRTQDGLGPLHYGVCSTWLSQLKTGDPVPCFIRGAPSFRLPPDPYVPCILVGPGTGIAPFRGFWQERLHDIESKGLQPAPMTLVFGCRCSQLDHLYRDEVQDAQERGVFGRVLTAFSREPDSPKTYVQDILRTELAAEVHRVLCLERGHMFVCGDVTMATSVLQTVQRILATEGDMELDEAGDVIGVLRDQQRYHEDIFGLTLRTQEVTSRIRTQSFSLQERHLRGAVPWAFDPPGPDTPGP
# Method in brief: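 Bovine coronary artery endothelial cells, in triplicate, were exposed to a range of concentrations of each compound. Medium was collected 10 min after treatment, and NO was quantified as nitrite/nitrate with a commercial kit. Sigmoidal concentration-response curves were fitted to the triplicate means to give EC50.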
# [15] = Upregulation of mitochondrial complex-1 expression in BCAEC at 100 nmol/L after 48 hrs by Western blot analysis; assay type: functional; details: Bos taurus
Compound,Activity [1],Activity [2],Activity [3] [%],Activity [4],Activity [5],Activity [6],Activity [7],Activity [8],Activity [9],Activity [10],Activity [11] [%],Activity [12],Activity [13],EC50 [14] [nM],Activity [15]
CC(=O)Oc1cc(OC(C)=O)c2c(c1)O[C@H](c1ccc(OC(C)=O)c(OC(C)=O)c1)[C@H](OC(C)=O)C2 [EPICATECHIN PENTAACETATE],Active,Active,25,Active,inactive,inactive,inactive,Active,60%,inactive,30,inactive,inactive,0.006,
Oc1cc(O)c2c(c1)O[C@H](c1ccc(O)c(O)c1)[C@H](O)C2 [(-)-EPICATECHIN],Active,,25,Active,inactive,inactive,inactive,inactive,20%,inactive,30,inactive,inactive,2,Active
CCOc1cc([C@H]2Oc3cc(O)cc(O)c3C[C@H]2O)ccc1O,,,,,,inactive,inactive,Active,inactive,inactive,30,inactive,inactive,1,

# Source: ChEMBL document CHEMBL2407003, “Effects of (-)-epicatechin and derivatives on nitric oxide mediated induction of mitochondrial proteins” (Bioorg Med Chem Lett, 2013)
